Reference: ChEMBL document CHEMBL1133527, “Exploring the structural basis of neurotoxicity in C(17)-polyacetylenes isolated from water hemlock” (J Med Chem, 2000)

What was measured:
[1] = target: GABA-A receptor; anion channel; test: Tested for inhibition of specific binding of [3H]-EBOB to GABA-Gated Chloride channels of Gamma-aminobutyric acid A receptor in rat brain cortex (Potency expressed as IC50); assay type: tissue-based
Summary of the method: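 Washed cortical membranes from SD rats (7 weeks), prepared in 50 mM Tris-HCl pH 7.4 and stored at -80 °C, equivalent to 5 mg tissue, incubated with 3 nM [3H]EBOB and test agent at 25 °C for 1 h. Bound ligand collected by filtration on polyethylenimine-treated GF/B filters and counted by scintillation. IC50 from dose-response curves run in duplicate.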

Mus musculus = test: Acute toxicity against mice after ip administration; assay type: organism-based; settings: in vivo

CCCCCC/C=C/C=C/C#CC#CCCCO
IC50 [1]: > 10 µM | LD50 (Mus musculus): > 37.8 mg kg-1 i.p.

CCCCC[C@H](O)/C=C/C=C/C#CC#CCCCO
IC50 [1]: 1.15 µM | LD50 (Mus musculus): 9.5 mg kg-1 i.p.

CCC[C@H](/C=C/C=C/C=C/C#CC#CCCCO)OC(C)=O
IC50 [1]: > 10 µM | LD50 (Mus musculus): 2.8 mg kg-1 i.p.

CCCCNC(=O)CCC#CC#C/C=C/C=C/C=C/[C@H](O)CCC
IC50 [1]: > 10 µM | LD50 (Mus musculus): 4.9 mg kg-1 i.p.

CCC[C@H](/C=C/C=C/C=C/C#CC#CCCCOC)OC
IC50 [1]: > 10 µM | LD50 (Mus musculus): > 57.2 mg kg-1 i.p.

CCC[C@@H](O)/C=C/C=C/C=C/C#CC#CCCCO [CICUTOXIN]
IC50 [1]: 0.54 µM | LD50 (Mus musculus): 2.8 mg kg-1 i.p.

CCCCCCC/C=C\[C@H](O)C#CC#CCCCO
IC50 [1]: 6.01 µM | LD50 (Mus musculus): > 393 mg kg-1 i.p.

CCCCCCC/C=C\C(=O)C#CC#CCCCO
IC50 [1]: > 10 µM | LD50 (Mus musculus): > 26 mg kg-1 i.p.

CCCC#CC#C/C=C/C=C/[C@@H](O)CCCCC
IC50 [1]: > 10 µM | LD50 (Mus musculus): > 97.6 mg kg-1 i.p.

CCC[C@@H](O)/C=C/C=C/C=C/C#CC#CCCCOC(C)=O
IC50 [1]: 1.1 µM | LD50 (Mus musculus): 1.9 mg kg-1 i.p.

CCC[C@@H](O)/C=C/C=C/C=C/C#CC#CCCC(=O)OC
IC50 [1]: 0.42 µM | LD50 (Mus musculus): 1.6 mg kg-1 i.p.

C=C[C@@H](O)C#CC#C[C@@H](O)/C=C\CCCCCCC [FALCARINDIOL]
IC50 [1]: > 10 µM | LD50 (Mus musculus): > 200 mg kg-1 i.p.

CCCC(=O)CC/C=C/C=C/C#CC#CCCCO
IC50 [1]: 3.64 µM | LD50 (Mus musculus): 1.1 mg kg-1 i.p.

CCCCC[C@H](O)/C=C/C=C/C#CCCCO
IC50 [1]: > 10 µM | LD50 (Mus musculus): > 70.8 mg kg-1 i.p.

CCC[C@@H](O)/C=C/C=C/C=C/C#CC#CCCC(N)=O
IC50 [1]: 1.56 µM | LD50 (Mus musculus): 1.1 mg kg-1 i.p.

CCCCCCC[C@H](O)/C=C/C#CC#CCCCO
IC50 [1]: 7.87 µM | LD50 (Mus musculus): > 105 mg kg-1 i.p.

CCCC(=O)/C=C/C=C/C=C/C#CC#CCCCO
IC50 [1]: 3.05 µM | LD50 (Mus musculus): 7.6 mg kg-1 i.p.

CCC[C@@H](O)/C=C/C=C/C=C/C#CC#CCCC=O
IC50 [1]: 2.22 µM | LD50 (Mus musculus): 4.9 mg kg-1 i.p.

C=C(C)[C@@H]1[C@H]2OC(=O)[C@@H]1[C@]1(O)C[C@H]3OC34C(=O)O[C@H]2[C@@]41C.CC(C)(O)[C@@H]1[C@H]2OC(=O)[C@@H]1[C@]1(O)C[C@H]3OC34C(=O)O[C@H]2[C@@]41C (stereo not given in full) [PICROTOXIN]
IC50 [1]: 1.31 µM

CCCCCC(=O)/C=C/C=C/C#CC#CCCCO
IC50 [1]: > 10 µM | LD50 (Mus musculus): > 25.8 mg kg-1 i.p.

CCCCCC(O)/C=C/C=C/C#CC#CCCCO (stereo not given)
LD50 (Mus musculus): 7.7 mg kg-1 i.p.

CCCCCCC/C=C\CC#CC#CCCCO
IC50 [1]: > 10 µM | LD50 (Mus musculus): > 24.6 mg kg-1 i.p.

CCC[C@@H](O)/C=C/C=C/C=C/C#CC#CCCC(=O)O
IC50 [1]: 0.3 µM | LD50 (Mus musculus): 0.76 mg kg-1 i.p.

CCC[C@H](/C=C/C=C/C=C/C#CC#CCCCOC(C)=O)OC(C)=O
IC50 [1]: > 10 µM | LD50 (Mus musculus): 15.7 mg kg-1 i.p.

CCC[C@@H](O)/C=C/C=C/C=C/C#CC#CCCCOC
IC50 [1]: 6.79 µM | LD50 (Mus musculus): 10.6 mg kg-1 i.p.

CCCC(O)/C=C/C=C/C=C/C#CC#CCCCO (stereo not given)
IC50 [1]: 2.01 µM | LD50 (Mus musculus): 38.6 mg kg-1 i.p.
